An excerpt weighted towards active compounds, which were near 1.2% of everything screened.
CAL PDZ FP-1 – CAL PDZ (human) peptide binding inhibition | Q9HD26 | purified CAL PDZ, TMR-peptide fluorescence polarization, 1 h | AID 602252 | 0.92% of 300,000 active | inhibition, % at 24.9 µM;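 active = mean inhibition of at least 30% with at least half of replicates also reaching 30%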
CAL PDZ FP-2 – blocks peptide binding to human CAL PDZ domain; 0.02% of 330,000 active; AID 504414; Q9HD26; purified CAL PDZ, TMR-peptide fluorescence polarization, 1 h; inhibition, % at 20 µM;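 active = highest replicate inhibition of at least 40%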
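Material: tagged CAL PDZ domain; buffer or medium: 25 mM sodium phosphate pH 7.4, 150 mM NaCl, TCEP, IgG, Thesit; compound dosing: single point, 20 µM; schedule: 1 h incubation at room temperature before polarization reading; measured by: FP readout, S and P plane fluorescence; read-out basis: percent inhibition from loss of millipolarization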
ARNT-TACC3 inh – disruptors of human ARNT/TACC3 interaction; AlphaScreen His-ARNT PAS-B/GST-TACC3 binding, luminescence; TACC3 fragment carries E629A point mutation; AID 623870; inhibition, % at 9.99 µM; 0.66% of 390,000 active;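 active = mean inhibition of replicates at least 50% and at least half of replicates each reaching 50%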
Hits are given with their value; – = inactive; · = not tested or not shown; + = active, no number.

SMILES | CAL PDZ FP-1 | CAL PDZ FP-2 | ARNT-TACC3 inh
CCCCn1c(SCC(=O)N(C)C2CCS(=O)(=O)C2)nc2cc(S(N)(=O)=O)ccc21 (stereo not drawn) | 53 | – | –
C[C@@H]1CN([C@@H](C)CO)C(=O)c2cc(NC(=O)c3ccncc3)ccc2O[C@H]1CN(C)Cc1ccc(C(F)(F)F)cc1 | · | · | –
O=C(O)Cn1ncc2ccccc2c1=O | – | – | –
O=C(NNC(=O)c1ccc(Br)o1)c1ccc(NC(=O)c2ccccc2)cc1 | – | – | –
O=C(O)CCCCCNS(=O)(=O)c1cccc2c1C(=O)c1ccccc1C2=O | – | – | 58
CCOc1cc(/C=C2\SC(=S)N(N3CCOCC3)C2=O)ccc1O | – | – | –
Cc1ccc(C(=O)NC(=S)NNC(=O)c2ccccc2O)cc1 | – | – | –
O=C(c1ccc(F)cc1)N1CCCCN2[C@@H](CO)[C@H](c3ccc(-c4ccc(F)cc4)cc3)[C@@H]2C1 | · | · | –
CC(C)NC(=O)Nc1cccc2c1O[C@@H](CN(C)S(=O)(=O)c1cccs1)[C@@H](C)CN([C@@H](C)CO)C2=O | · | · | –
COc1ccc(OC)c(NC(=O)c2ccc(NC(C)=O)cc2)c1 | – | – | –
Cn1c(CC(=O)Nc2ccccc2F)nnc1SCC(=O)Nc1nncs1 | – | – | ·
Cc1c(C(=O)N2CCN(c3ccccc3)CC2)sc2nc3n(c(=O)c12)CCC3 | – | – | –
CN(Cc1ccccc1Cl)C(=O)C1CC(=O)N(c2ccc3c(c2)OCCO3)C1 (stereo not drawn) | – | – | –
O=C(ON=C1CCSCC1)c1ccccc1 | – | – | ·
Cc1ccc(NC(=O)CS(=O)CC(=O)N(c2ccccc2F)C(C)C(=O)NC2CCCC2)cc1 (stereo not drawn) | – | – | ·
O=C(NCCN1CCOCC1)c1ccc(CS(=O)(=O)c2c(Cl)cccc2Cl)o1 | 32 | – | ·
c1ccc(NC2=NCCCCS2)cc1 | – | – | –
COc1ccc(OC)c(-c2csc(NC(=O)c3ccc4c(c3)OCO4)n2)c1 | 79.6 | – | –
COc1cccc(-c2ccnc3[nH]n(-c4ccccc4)c(=O)c23)c1 | 67 | – | –
COc1cccc(-c2ccc3c(c2)[C@H]2[C@H](CCN2C(=O)CN2CCOCC2)[C@H](CO)N3)c1 | · | · | –
CCOc1ccc(N=Nc2ccc(O)c3ncccc23)cc1 | – | – | –
O=C(NC(Cc1ccccc1)C(=O)O)c1ccco1 (stereo not drawn) | 32 | – | –
CCc1ccc(CN(C)Cc2nc(Cc3cccc(C(F)(F)F)c3)no2)nc1 | – | – | –
Oc1ccc2ccccc2c1CN1CCOCC1 | – | – | –
O=C(CCCn1c(=O)oc2ccccc21)N1CCc2ccccc2C1 | – | – | +
SMILES | CAL PDZ FP-1 | CAL PDZ FP-2 | ARNT-TACC3 inh
OCC(CO)(CO)N=Cc1c(O)ccc2ccccc12 | – | – | –
C/C=C/c1ccc(OCCn2nnc3ccccc32)c(OC)c1 | – | – | –
O=[N+]([O-])c1ccc(NC(c2ccccc2)c2ccc3cccnc3c2O)cc1 (stereo not drawn) | 91 | – | –
COc1ccc(S(=O)(=O)N(C)CC(=O)NCCN2CCOCC2)cc1 | · | – | –
CO[C@H]1CN(C)C(=O)c2cc(NC(=O)C3CCC3)ccc2OC[C@@H](C)N(C(=O)NC(C)C)C[C@@H]1C | · | · | –
CO[C@H]1CN(C)C(=O)c2ccc(NS(C)(=O)=O)cc2OC[C@H](C)N(CC2CCCCC2)C[C@H]1C | · | · | –
COc1ccc(NC(=O)[C@@H]2[C@@H]3C(=O)N(C4CCCCC4)C(=O)[C@@H]3C3c4ccccc4C=CN32)cc1 (stereo partly drawn) | – | – | 12
O=C(O)CCCCCNS(=O)(=O)/C=C/c1ccccc1 | – | · | –
CCC(=O)N1C[C@@H](C)[C@@H](OC)CN(C)C(=O)c2cc(NS(C)(=O)=O)ccc2OC[C@H]1C | · | · | –
Cc1ccn(CC(=O)N/N=C/c2cc([N+](=O)[O-])ccc2O)n1 | – | – | ·
Cc1ccc(C(=O)Nc2cccc(C(=O)N3CCOCC3)c2)cc1Cl | 63 | – | –
COc1ccc(NC(=O)CSc2nnc(C)n2Cc2ccccc2)cc1 | – | – | –
COc1ccc(/C=C/C(=O)OCC(=O)c2ccc[nH]2)cc1 | – | – | ·
Cc1noc(NS(=O)(=O)c2ccc(NC(=O)CSc3nc4ccccc4[nH]3)cc2)c1C | – | – | –
CCC(=O)Nc1ccc2c(c1)C(=O)N(C)[C@H]1CC[C@@H](CC(=O)NCc3ccccc3)O[C@@H]1CO2 | · | · | –
S=C(Nc1ccccc1Cl)NC1CCC(NC(=S)Nc2ccccc2Cl)CC1 (stereo not drawn) | 31.3 | – | –
C=CCOc1ccc(/C=C/C(=O)OCC(=O)N2CCN(S(=O)(=O)c3ccc(C)cc3C)CC2)cc1 | 47.1 | – | ·
CC1CCC(NC(=O)c2ccc3c(c2)S(=O)(=O)c2ccccc2C3=O)CC1 (stereo not drawn) | – | 43 | –
O=C(C[C@H]1C[C@H]2c3cc(NC(=O)c4ccc5c(c4)OCO5)ccc3O[C@H]2[C@@H](CO)O1)NCc1cc(F)ccc1F | · | · | –
O=S(=O)(c1ccccc1)N1N=C(c2ccccc2)CC1c1ccccc1 (stereo not drawn) | 45 | – | –
COc1cccc2cc(C(=O)N(Cc3ccccc3)CC3CCCO3)c(=O)oc12 (stereo not drawn) | 43.2 | – | –
Nc1[nH]nc2nc3ccccc3cc12 | 46.6 | – | –
Cc1nn(C)cc1NC(=O)C[C@@H]1CC[C@H]2[C@H](COc3ccc(NC(=O)C4CCOCC4)cc3C(=O)N2C)O1 | · | · | –
C=CCc1c(C)nc(C)nc1N/N=C/c1ccccc1O | · | – | 64.3
COCC(=O)N(C)C[C@@H]1Oc2ncc(C#Cc3ccc(OC)cc3)cc2C(=O)N([C@H](C)CO)C[C@H]1C | · | · | –
SMILES | CAL PDZ FP-1 | CAL PDZ FP-2 | ARNT-TACC3 inh
Cc1ccc(S(=O)(=O)NCCNS(=O)(=O)c2ccc(C)cc2)cc1 | 56 | · | –
Cc1cc(C)c(S(=O)(=O)NCc2ccccn2)cc1C | – | – | –
COc1ccc(CCNC(=O)Cn2c(-c3nonc3N)nc3ccccc32)cc1OC | 40.5 | · | –
COc1ccc(O)c(C(=O)c2coc(=N)c(C(=O)Nc3ccc(SC(F)F)cc3)c2)c1 | 40 | – | –
O=C(CN1C(=O)C2C3C=CC(C3)C2C1=O)OCC(=O)c1ccccc1 (stereo not drawn) | – | – | ·
Cc1nn(C)c(C)c1NC(=S)Nc1ccc(S(=O)(=O)Nc2ncccn2)cc1 | 39.1 | – | –
CCCN(C)C[C@H]1OCc2cn(nn2)CCCC(=O)N([C@@H](C)CO)C[C@H]1C | · | · | –
CN(C)CC(=O)N[C@H]1CC[C@@H](CCn2cc(C3CC3)nn2)O[C@H]1CO | · | · | –
Cc1cccc(Nc2n[nH]c(=S)s2)c1C | – | – | –
C[C@H](CO)N1C[C@H](C)[C@@H](CN(C)S(C)(=O)=O)Oc2ccc(NC(=O)CCC(F)(F)F)cc2CC1=O | · | · | –
